Screening data deposited in PubChem by several laboratories.
Compounds with a hit are over-represented: about 2.9% of the library has one in this group of screens.
Runt-SMMHC FRET = inhibitors of RUNX1 Runt–CBFb-SMMHC binding, primary screen, biochemical, FRET, Cerulean-Runt, Venus-CBFb-SMMHC, uHTS | Cerulean-Runt/Venus-CBFb-SMMHC FRET ratio 530/480, 1 h | inhibition, % at 20 µM | 220,000 tested, 0.74% active | AID 1434, 2008;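 active = mean inhibition across duplicate retests at 20 µM reaching about 50%, limit read from the data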;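 note: 0% = DMSO wells and 100% = wells with excess untagged CBFb-SMMHC; inhibitors lower the FRET ratio by blocking Runt binding to CBFb-SMMHC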
RanGTP-Imp inh = inhibitors of RanGTP-importin-beta interaction, primary screen, biochemical, FRET, CFP-Ran, YFP-importin-beta, homogeneous; inhibition, % (concentration not given with the values); Ran GTPase (GTP-bound) - importin-beta complex; 300,000 tested, 1.1% active; AID 2216, 2009; cell-free CFP-Ran/YFP-importin-beta FRET ratio;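 active = more than half of the replicate wells show a fall in the fluorescence ratio signal beyond about 16%, limit read from the data, passing the limit was not always enough; inconclusive = exactly half of the replicate wells pass the set limit; inactive = fewer than half of replicates pass the limit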;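 note: 0% = DMSO wells and 100% = Ran loaded with GDP instead of GTP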
RBBP9 inhibitor = human RBBP9 inhibitors, primary screen, biochemical, fluorescence polarization, FP-Rh probe, HTS | Serine hydrolase RBBP9 (Homo sapiens), O75884 | recombinant RBBP9 | inhibition, % at 7.94 µM | 220,000 tested, 0.2% active;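 active = inhibition above the campaign mean of all tested compounds plus 3 SD, cut at about 14% in these data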;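 note: plate controls were DMSO wells with RBBP9 for no effect and wells lacking RBBP9 protein for full effect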
Target sequence (O75884 whole entry, looked up): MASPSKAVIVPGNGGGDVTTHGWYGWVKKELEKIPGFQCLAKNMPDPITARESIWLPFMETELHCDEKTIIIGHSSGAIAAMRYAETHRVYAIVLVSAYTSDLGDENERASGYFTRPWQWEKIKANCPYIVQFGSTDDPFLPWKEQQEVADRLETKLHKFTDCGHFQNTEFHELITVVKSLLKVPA
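Assay system: recombinant human RBBP9; Reagent: Serine-hydrolase probe FP-Rh, 375 nM pre-mixing; Doses: 7.94 µM single dose, 0.794% DMSO; Incubation: 30 min then 45 min, 25 °C; Detection: fluorescence polarization (mP), excitation 525 nm, emission 598 nm; Evaluation: percent inhibition from mP, scaled between DMSO and no-protein wells.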
Hck-Nef inh = inhibitors of Nef-activated human Hck kinase, primary screen, biochemical, Z-Lyte FRET, 384-well, Hck-YEEI; Tyrosine-protein kinase HCK (Homo sapiens), P08631; Recombinant Hck-YEEI plus Nef, Z-Lyte FRET kinase assay; inhibition, % at 20 µM; 220,000 tested, 0.68% active; AID 463187, 2010;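 active = Hck-Nef kinase inhibition above about 50%, limit read from the data; inactive = inhibition below that limit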;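 note: 0% = DMSO with Hck plus Nef and 100% = Hck alone without Nef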
Target sequence (P08631 whole entry, looked up): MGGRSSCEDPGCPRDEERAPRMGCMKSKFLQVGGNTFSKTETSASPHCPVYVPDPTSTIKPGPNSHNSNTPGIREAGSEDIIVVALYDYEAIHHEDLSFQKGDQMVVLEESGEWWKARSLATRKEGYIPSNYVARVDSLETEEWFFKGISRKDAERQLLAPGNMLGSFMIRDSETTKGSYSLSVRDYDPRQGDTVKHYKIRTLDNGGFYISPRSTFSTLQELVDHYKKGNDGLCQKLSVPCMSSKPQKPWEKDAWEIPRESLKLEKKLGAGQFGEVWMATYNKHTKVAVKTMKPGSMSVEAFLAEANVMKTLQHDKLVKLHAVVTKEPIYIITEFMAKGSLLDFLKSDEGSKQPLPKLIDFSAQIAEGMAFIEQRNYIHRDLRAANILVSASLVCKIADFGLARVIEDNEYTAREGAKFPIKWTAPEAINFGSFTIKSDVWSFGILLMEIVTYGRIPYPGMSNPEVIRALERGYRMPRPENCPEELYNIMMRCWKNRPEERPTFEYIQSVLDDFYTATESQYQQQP
Runt-CBFb FRET = inhibitors of RUNX1 Runt–CBFb binding, primary screen, biochemical, FRET, Cerulean-Runt, Venus-CBFb, uHTS | Cerulean-Runt/Venus-CBFb FRET ratio 530/480, 1 h | inhibition, % at 20 µM | 220,000 tested, 0.46% active;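 active = inhibition over about 50% at 20 µM in the single-dose screen, limit read from the data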;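 note: 0% = DMSO wells and 100% = excess unlabeled CBFb competitor control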
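Assay system: Cerulean-Runt domain fusion protein, energy donor; Signal: fluorescence energy transfer, 422 nm excitation, 530/480 nm emission; Timing: 1 h compound exposure, room temperature; Control set: unlabeled CBFb; Medium: Tris buffer pH 7.5 with salts and BSA; Compound: single test concentration of 20 µM, 1% DMSO final; Probe or stimulus: Venus-CBFb 100 nM.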
M18AAP inhibitor = PfM18AAP inhibitors, malaria aminopeptidase, primary screen, biochemical, QFRET, recombinant enzyme | M18 aspartyl aminopeptidase (Plasmodium falciparum 3D7) | H-Glu-NHMec fluorogenic cleavage | inhibition, % at 7.35 µM | AID 1822, 2009 | 290,000 tested, 1.2% active;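 active = inhibition above the campaign mean inhibition over all tested compounds plus 3 SD, cut at about 28% in these data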;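 note: 0% = plate median of test compound wells and 100% = 2 mM ZnCl2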
* hit, by the source's call; ? = inconclusive; / = no result given; + = active, no number.

SMILES	Runt-SMMHC FRET	RanGTP-Imp inh	RBBP9 inhibitor	Hck-Nef inh	Runt-CBFb FRET	M18AAP inhibitor
CCn1c(C)cc2c(c1=O)C(c1ccccc1)C(C(=O)OC)=C(N)O2 (stereo unspecified)	1.3	42.5*	6.9	2.9	-2.3	0.0
COc1cc(C2C(C#N)=C(N)Oc3cc(N(C)C)ccc32)cc2c1OCO2 (stereo unspecified)	13.2	26.9*	-1.0	4.7	-8.8	29.9*
CCOC(=O)c1cc2c(=O)n3cccc(C)c3nc2n(Cc2ccco2)c1=NC(=O)c1ccccc1	/	105.7*	-9.5	5.3	92.7*	3.1
Cc1[nH]c2ccccc2c1/C=C/c1nc2ccccc2c(=O)n1-c1ccc([N+](=O)[O-])cc1	-127.8	38.4*	-7.0	7.3	-41.1	-3.0
O=C(Nn1c(COc2ccccc2)nc2ccccc2c1=O)C(Cl)(Cl)Cl	/	1.5	/	/	/	7.2
O=C(c1ccc(Cl)cc1)N1CCN(c2ccc(F)cc2)CC1	71.7*	2.6	-3.2	10.1	17.9	-5.9
O=C(Cn1ccc(C(F)(F)F)n1)N=Nc1c(O)[nH]c2ccc(Br)cc12	1.1	5.5	-7.8	-14.0	-4.6	1.6
Cc1cc(C#Cc2c(-c3ccccc3)n(C)c3ccccc23)ccc1F	/	0.9	/	/	/	-5.3
CCc1nnc(NC(=O)c2ccc(S(=O)(=O)N3CCCC(C)C3)cc2)s1 (stereo unspecified)	/	-4.5	/	/	/	-6.4
CCN(CC(=O)Nc1c(F)cccc1F)C(=O)c1cc(-c2cccs2)nn1-c1ccccc1	/	-4.1	/	/	/	/
O=C(COc1ccc(Cl)cc1)NCCS(=O)(=O)N1CCN(c2ccccc2F)CC1	/	-1.4	/	/	/	-1.9
Brc1ccc(-n2cccc2/C=N/n2cnnc2)cc1	-0.4	1.5	2.5	1.3	2.2	31.4*
Cc1c(CC(=O)O)c(=O)oc2c(C)c(OCc3ccccc3)ccc12	/	-4.1	/	/	/	-14.8
COc1ccc(-c2cc3ccc(O)cc3oc2=O)cc1OC	/	106.4*	/	/	/	6.5
CC(C)Oc1ccccc1NC(=O)CSc1nccn1C	/	0.7	/	/	/	-6.3
CC(OC(=O)/C(C#N)=C/c1ccc(N(C)C)cc1)C(=O)N(C)c1ccccc1 (stereo unspecified)	/	92.2*	/	/	/	/
O=C1CCc2cc(S(=O)(=O)NCc3ccccc3Cl)cc3c2N1CC3	/	2.3	/	/	/	/
N#Cc1ncc(Cc2ccccc2)nc1C#N	/	3.1	/	/	/	-2.7
O=C(CC1(CC2=NS(=O)(=O)c3ccccc3N2)CCCC1)NCCc1ccccc1	/	?	/	/	/	3.9
COc1ccc(OC)c(/C=N/N(CCC#N)C2=NS(=O)(=O)c3ccccc32)c1	/	3.1	/	/	/	-7.5
N=c1c(C(=O)NCCc2ccccc2)cc2c(=O)n3ccccc3nc2n1CCCN1CCOCC1	/	174.8*	/	/	/	8.1
O=C(O)COc1ccc2c(c1)O/C(=C\c1cccs1)C2=O	55.9*	14.4	-8.4	13.9	17.6	-9.3
CCC(=O)Nc1cccc(C2=NOC3(C2)C[C@@H](C(N)=O)N(C(=O)C(c2ccccc2)c2ccccc2)C3)c1 (stereo partly specified)	-0.4	26.3*	/	24.7	-2.7	/
CCC(CC)NC(=O)c1nn(Cc2ccccc2)c(=O)c2ccccc12	/	-1.8	/	/	/	2.1
COc1c2ccoc2c(OC[C@@H](O)C(C)(C)OC)c2oc(=O)ccc12	83.5*	8.3	-6.7	2.8	29.6	-6.5
SMILES	Runt-SMMHC FRET	RanGTP-Imp inh	RBBP9 inhibitor	Hck-Nef inh	Runt-CBFb FRET	M18AAP inhibitor
Cc1cc(=O)oc2c(C)c(OCC(=O)c3ccccc3)ccc12	/	-4.5	/	/	/	6.7
CCn1c(=O)cc(OCC(=O)N2CCN(c3cccc(C(F)(F)F)c3)CC2)c2ccccc21	-5.8	30.0*	-2.4	0.1	-5.1	-1.4
O=C1CSC(=S)N1/N=C/c1ccc(C(F)(F)F)cc1	/	?	/	/	/	30.8*
O=C(NNc1c2ccccc2nc2ccccc12)c1cccc(O)c1	34.7	?	-0.4	1.2	22.2	7.6
C=CCNC(=O)c1cc(Cl)ccc1[N+](=O)[O-]	3.2	6.0	-1.4	1.0	-1.7	-1.0
CCOC(=O)c1cnn(-c2ccc(C(F)(F)F)cn2)c1N	-4.9	4.1	2.4	-19.1	-3.3	-13.4
COc1ccc(-n2ncc(C(C)NS(=O)(=O)c3cccs3)c2C)cc1 (stereo unspecified)	/	4.7	/	/	/	7.1
COc1cc(/C=N/NC(=O)/C(=C\c2ccc([N+](=O)[O-])cc2)NC(=O)c2ccccc2)cc(OC)c1O	5.4	?	-2.7	0.3	-10.5	28.6*
Cc1ccc(/C=C2/SC(=O)NC2=S)o1	58.9*	/	10.2	40.0	26.4	26.3
Cc1cc(C(=O)CSc2ccccc2)cc(C)c1O	/	-3.0	/	/	/	6.3
CC(CC(F)(F)F)N1CCC(n2nccc2NC(=O)CCCc2ccccc2)CC1 (stereo unspecified)	/	56.6*	/	/	/	1.8
Cc1cccc(NC(=O)NNC(=O)c2ccc3ccccc3c2O)c1	/	-0.5	/	/	/	27.5
COc1ccccc1/C=C/C=N/Nc1cccc(C(=O)O)c1	/	76.0*	/	/	/	3.0
CCOC(=O)N1CCC(NC(=O)CS(=O)Cc2nc(-c3ccccc3C)oc2C)CC1 (stereo unspecified)	/	164.0*	/	/	/	-20.4
COc1ccc(C2CC(c3ccccc3)=NN2c2ccc(S(N)(=O)=O)cc2)cc1 (stereo unspecified)	29.3	4.2	-1.9	107.9*	1.6	-9.2
COCCCn1c(C(=O)NCCN2CCOCC2)cc2c(=O)n3ccccc3nc21	/	5.8	/	/	/	11.6
CC(C)n1cnc2c(N(C)c3cccc(Cl)c3)nc(N(CCO)CCO)nc21	-1.1	5.4	/	23.1	0.9	/
Cc1ccc2nc(NC3=NC(CC(=O)O)C(=O)N3)nc(C)c2c1 (stereo unspecified)	-4.1	5.9	-1.6	-32.1	-0.5	3.7
CC(=O)Nc1ccc(C23CC4CC(CC(C4)C2)C3)cc1	/	26.4*	/	/	/	6.6
COc1ccc2oc(=O)c(C(=O)OCc3ccccc3)cc2c1	/	18.5*	/	/	/	6.7
O=C(Cn1c(=O)n(Cc2ccc(F)cc2)c(=O)c2ccccc21)NCC1CCCO1 (stereo unspecified)	/	4.4	/	/	/	-1.7
CCN1C(=O)C(=O)N(CC(=O)N2CCN(c3ccccc3)CC2)C1=O	/	0.1	/	/	/	/
N#Cc1cc(-c2ccccc2)[nH]c1-c1nccc2ccccc12	0.8	-3.4	-0.5	10.2	-0.2	-1.0
Cc1cccn2c(=O)c3cc(C(=O)NC(C)C)c(=N)n(Cc4ccncc4)c3nc12	61.6*	+	-4.5	130.4*	17.7	0.6
